Data published in ChEMBL document CHEMBL1153057, “Chemical constituents of propolis from Myanmar and their preferential cytotoxicity against a human pancreatic cancer cell line” (2009).
Calls of active or inactive are those of the source. No cut-off for these calls is given here.

Key:
PANC-1 [1] = assay: Cytotoxicity against human PANC1 cells in nutrient-deprived condition assessed as 100% cell death after 24 hrs by WST8 assay; format: functional
In short: (§1)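 PANC-1 cells, 2 × 10⁴ per well, grown 24 h in DMEM at 37 °C under 5% CO2, PBS-washed, then switched to DMEM or nutrient-deprived medium (glucose-, amino acid- and serum-free salts, vitamins, 25 mM HEPES, pH 7.4) holding serial dilutions for 24 h. Viability by WST-8 (10% in DMEM, 3 h, A450), blank-corrected against untreated control, mean of three wells. PC100/PC50 = concentration killing 100%/50% of cells preferentially in NDM.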

PANC-1 [2] = assay: Cytotoxicity against human PANC1 cells in nutrient-deprived condition assessed as 50% cell death after 24 hrs by WST8 assay; format: functional; in short: as §1
PANC-1 [3] = assay: Induction of apoptosis in human PANC1 cells in nutrient deprived condition assessed as morphological changes at 6.25 uM within 24 hrs of treatment using phase contrast microscopy by WST8 assay; format: functional, cell-based
PANC-1 [4] = assay: Cytotoxicity against human PANC1 cells in nutrient-deprived condition assessed as complete preferential cell death at 6.25 uM within 24 hrs of starvation by WST8 assay; format: functional
PANC-1 [5] = assay: Cytotoxicity against human PANC1 cells in nutrient-deprived condition assessed as complete preferential cell death at 50 uM within 6 hrs of treatment by WST8 assay; format: functional

SMILES	CD100 (PANC-1 [1])	PC50 (PANC-1 [2])	Activity (PANC-1 [3])	Activity (PANC-1 [4])	Activity (PANC-1 [5])
C/C(=C\CC[C@@H](C)[C@H]1CC[C@@]2(C)[C@@H]3CC[C@H]4C(C)(C)[C@H](O)CC[C@@]45C[C@@]35CC[C@]12C)C(=O)O [ISOMANGIFEROLIC ACID]	25 µM	13.7 µM	–	–	–
C/C(=C\CC[C@@H](C)[C@H]1CC[C@@]2(C)[C@@H]3CC[C@H]4C(C)(C)C(=O)CC[C@@]45C[C@@]35CC[C@]12C)C(=O)O [MANGIFERONIC ACID]	>100 µM	>100 µM	–	–	–
C[C@H](CC/C=C(\CO)C(=O)O)[C@H]1CC[C@@]2(C)[C@@H]3CC[C@H]4C(C)(C)C(=O)CC[C@@]45C[C@@]35CC[C@]12C	50 µM	38.5 µM	–	–	–
CC(C)=CCc1c(O)cc(O)c2c1O[C@H](c1ccc(O)cc1)CC2=O [SOPHORAFLAVANONE B]	50 µM	39.4 µM	–	–	–
C[C@H](CC/C=C(\CO)C(=O)O)[C@H]1CC[C@@]2(C)[C@@H]3CC[C@H]4C(C)(C)[C@H](O)CC[C@@]45C[C@@]35CC[C@]12C	25 µM	15.5 µM	–	–	–
C/C(=C\CC(O)[C@@H](C)[C@H]1CC[C@@]2(C)[C@@H]3CC[C@H]4C(C)(C)[C@H](O)CC[C@@]45C[C@@]35CC[C@]12C)C(=O)O (stereo partly specified)	25 µM	13.4 µM	–	–	–
C/C(=C\C(O)C[C@@H](C)[C@H]1CC[C@@]2(C)[C@@H]3CC[C@H]4C(C)(C)[C@@H](O)CC[C@@]45C[C@@]35CC[C@]12C)C(=O)O (stereo partly specified)	>100 µM	>100 µM	–	–	–
COc1cc(C[C@H]2C(=O)OC[C@@H]2Cc2ccc(OC)c(OC)c2)ccc1O [ARCTIGENIN]	1 µM	0.4 µM	–	–	–
C/C(=C\CC[C@@H](C)[C@H]1CC[C@@]2(C)[C@@H]3CC[C@@H]4[C@@]5(CCC(=O)[C@@]4(C)CO)C[C@@]35CC[C@]12C)C(=O)O	>100 µM	>100 µM	–	–	–
C[C@H](CC/C=C(\CO)C(=O)O)[C@H]1CC[C@@]2(C)[C@@H]3CC[C@H]4C(C)(C)[C@@H](O)CC[C@@]45C[C@@]35CC[C@]12C	>100 µM	>100 µM	–	–	–
C/C(=C\C(O)C[C@@H](C)[C@H]1CC[C@@]2(C)[C@@H]3CC[C@H]4C(C)(C)C(=O)CC[C@@]45C[C@@]35CC[C@]12C)C(=O)O (stereo partly specified)	50 µM	28 µM	–	–	–
O=c1[nH]cc(F)c(=O)[nH]1 [FLUOROURACIL]	>100 µM	>100 µM	–	–	–
C/C(=C\CC[C@@H](C)[C@H]1CC[C@@]2(C)[C@@H]3CC[C@H]4C(C)(C)[C@@H](O)CC[C@@]45C[C@@]35CC[C@]12C)C(=O)O [MANGIFEROLIC ACID]	>100 µM	>100 µM	–	–	–
C/C(C=O)=C\CC[C@@H](C)[C@H]1CC[C@@]2(C)[C@@H]3CC[C@H]4C(C)(C)[C@@H](O)CC[C@@]45C[C@@]35CC[C@]12C	>100 µM	>100 µM	–	–	–
COc1ccc([C@@H]2CC(=O)c3c(O)cc(O)c(CC=C(C)C)c3O2)cc1CC=C(C)C	12.5 µM	7.9 µM	–	–	–
CC(C)=CCc1cc([C@@H]2CC(=O)c3c(O)cc(O)c(CC=C(C)C)c3O2)ccc1O [LESPEDEZAFLAVANONE B]	25 µM	19.8 µM	–	–	–
C[C@H](CC/C=C(\CO)C(=O)O)[C@H]1CC[C@@]2(C)[C@@H]3CC[C@@H]4[C@@]5(CCC(=O)[C@@]4(C)CO)C[C@@]35CC[C@]12C	>100 µM	>100 µM	–	–	–
CC(=O)O[C@H]1C(=O)[C@@]2(C)[C@H]([C@H](OC(=O)c3ccccc3)[C@]3(O)C[C@H](OC(=O)[C@H](O)[C@@H](NC(=O)c4ccccc4)c4ccccc4)C(C)=C1C3(C)C)[C@]1(OC(C)=O)CO[C@@H]1C[C@@H]2O [PACLITAXEL]	>100 µM	>100 µM	–	–	–
C/C(=C/C=C/[C@@H](C)[C@H]1CC[C@@]2(C)[C@@H]3CC[C@H]4C(C)(C)C(=O)CC[C@@]45C[C@@]35CC[C@]12C)C(=O)O	6.3 µM	4.3 µM	Active	100%	100%
